Tests used:
[1] = target: T1, Prostaglandin G/H synthase 1 (Homo sapiens, UniProt P23219); test: Concentration (in uM) to inhibit 50% of Prostaglandin G/H synthase 1 (COX-1) and is expressed in IC50.
Summary of the method: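 Human platelet microsomal fraction as enzyme, stored at -70 °C. Run 5 min at 37 °C, started by enzyme, stopped with HCl. PGF2α read by EIA, duplicates. IC50 taken from the percent-inhibition versus concentration curve.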

[2] = target: T2, Prostaglandin G/H synthase 2 (Homo sapiens, UniProt P35354)
T2 sequence (P35354 whole entry): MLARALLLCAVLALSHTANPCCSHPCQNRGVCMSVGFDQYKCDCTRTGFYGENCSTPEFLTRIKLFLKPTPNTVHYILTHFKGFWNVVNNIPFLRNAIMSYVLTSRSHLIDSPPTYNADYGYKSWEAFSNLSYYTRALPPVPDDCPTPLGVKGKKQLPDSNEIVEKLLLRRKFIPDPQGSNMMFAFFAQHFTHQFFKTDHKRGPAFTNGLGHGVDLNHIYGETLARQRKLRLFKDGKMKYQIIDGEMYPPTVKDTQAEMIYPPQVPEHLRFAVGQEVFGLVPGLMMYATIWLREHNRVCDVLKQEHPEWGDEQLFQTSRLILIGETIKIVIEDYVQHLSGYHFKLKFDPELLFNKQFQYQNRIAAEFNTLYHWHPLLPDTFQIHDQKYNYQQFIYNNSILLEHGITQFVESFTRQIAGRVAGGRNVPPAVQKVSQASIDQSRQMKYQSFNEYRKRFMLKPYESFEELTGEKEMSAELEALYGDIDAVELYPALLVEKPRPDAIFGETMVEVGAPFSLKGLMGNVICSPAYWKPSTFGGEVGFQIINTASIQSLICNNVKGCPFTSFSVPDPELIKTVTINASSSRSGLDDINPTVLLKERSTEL

[3] = test system: Mus musculus; test: % reduction in phenylquinone-induced abdominal constriction (PAC) at po (peroral) dose of 70 mg/kg in mice; format: functional, Abdomen
[4] = test system: Rattus norvegicus; test: Carrageenan paw edema index (CPE index) as ratio of the reduction in paw volume relative to tebufelone at a po (peroral) dose of 50 mg/kg.; format: functional
[5] = species: Mus musculus; test: The compound was tested for the concentration to inhibit 50% of phenylquinone-induced abdominal constriction (PAC).; format: functional; details: Abdomen
[6] = target: T1, Prostaglandin G/H synthase 1; test: Tested for selectivity for inhibition of human platelet derived COX-1 and recombinant human COX-2
Summary of the method: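 COX-1 was microsomes from human platelet concentrate and COX-2 was a sonicated lysate of Sf9 cells infected with baculovirus carrying human COX-2 cDNA. Each enzyme was added to AA (33 µM) and SnCl2 (0.5 mg/mL) in 50 mM Tris-HCl pH 7.5 and run 5 min at 37 °C, then stopped with HCl. PGF2α was measured by EIA, in duplicate. The value is IC50 COX-1/IC50 COX-2.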

[7] = test system: Mus musculus; test: Compound was tested for % reduction in phenylquinone-induced abdominal constriction (PAC) at po (peroral) dose of 70 mg/kg in mice; format: functional; details: Abdomen
[8] = target: Arachidonate 5-lipoxygenase (Rattus norvegicus); test: The compound was tested for the concentration (in uM) to inhibit 50% of 5-Lipoxygenase (5-LOX) and is expressed in IC50.

T1 sequence (P23219 whole entry): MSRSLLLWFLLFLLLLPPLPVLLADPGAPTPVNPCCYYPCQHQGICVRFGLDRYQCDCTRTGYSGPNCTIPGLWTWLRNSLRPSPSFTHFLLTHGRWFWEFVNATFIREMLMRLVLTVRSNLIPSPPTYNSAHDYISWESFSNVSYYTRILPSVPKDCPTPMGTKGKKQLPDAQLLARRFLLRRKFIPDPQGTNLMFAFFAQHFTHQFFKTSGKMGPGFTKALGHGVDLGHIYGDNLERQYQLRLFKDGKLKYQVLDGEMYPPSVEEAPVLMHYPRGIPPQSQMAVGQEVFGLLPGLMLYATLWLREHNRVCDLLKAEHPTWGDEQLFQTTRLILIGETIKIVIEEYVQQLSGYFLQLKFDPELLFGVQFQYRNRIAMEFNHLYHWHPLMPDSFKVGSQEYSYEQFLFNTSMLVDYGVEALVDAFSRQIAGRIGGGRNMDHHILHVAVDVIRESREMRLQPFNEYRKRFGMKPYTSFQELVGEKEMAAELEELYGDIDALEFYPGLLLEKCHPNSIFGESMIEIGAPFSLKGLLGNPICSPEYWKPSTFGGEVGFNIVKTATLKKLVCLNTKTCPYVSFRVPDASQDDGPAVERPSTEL

SMILES | IC50 [1] [nM] | IC50 [2] [nM] | CPE index [4] | also measured
C#CCCCC(=O)c1cc(C(C)(C)C)c2c(c1)C(C)(C)CO2 | 60 | 15 | – | –
CC(=O)SCC(=O)c1cc(C(C)(C)C)c2c(c1)C(C)(C)CO2 | – | – | 0.95 | Reduction [3]: 64%
CC(C)(C)c1cc(C(=O)CCCC2CC2)cc2c1OCC2(C)C | 7000 | 220 | – | –
CC(C)(C)c1cc(C(=O)CS(C)(=O)=O)cc2c1OCC2(C)C | – | – | 0 | –
CC(=O)OCC(=O)c1cc(C(C)(C)C)c2c(c1)C(C)(C)CO2 | – | – | 0.21 | –
CC(C)(C)C(=O)c1cc(C(C)(C)C)c2c(c1)C(C)(C)CO2 | – | – | 0.3 | –
CC(C)=CC(=O)c1cc(C(C)(C)C)c2c(c1)C(C)(C)CO2 | – | – | 1.22 | Reduction [3]: 50%
CC(C)(C)c1cccc2c1OCC2(C)C | – | – | 0.31 | –
CC(C)(C)c1cc(C(=O)CC2CC2)cc2c1OCC2(C)C | – | – | 1.06 | –
CSCCC(=O)c1cc(C(C)(C)C)c2c(c1)C(C)(C)CO2 | – | – | 0.7 | –
CCC(=O)c1cc(C(C)(C)C)c2c(c1)C(C)(C)CO2 | – | – | 1.14 | ED50 [5]: 20 mg/kg
CC(C)(C)c1cc(C(=O)c2ccccc2)cc2c1OCC2(C)C | 150 | 7 | – | Reduction [3]: 34%
CSCC(=O)c1cc(C(C)(C)C)c2c(c1)C(C)(C)CO2 | – | – | 1.77 | Reduction [3]: 35%
CC(C)(C)c1cc(C(=O)c2ccccc2Cl)cc2c1OCC2(C)C | – | – | 0 | –
CC(C)(C)c1cc(C(=O)CSCC2CC2)cc2c1OCC2(C)C | 650 | 400 | 0.62 | Reduction [3]: 54%; Selectivity [6]: 1.6
CC(C)(C)c1cc(C(=O)C2CCCCC2)cc2c1OCC2(C)C | – | – | 0.36 | –
CC(=O)c1cc(C(C)(C)C)c2c(c1)C(C)(C)CO2 | – | – | 0.92 | Reduction [3]: 78%
CCCCC(=O)c1cc(C(C)(C)C)c2c(c1)C(C)(C)CO2 | 2000 | 40 | – | –

SMILES | IC50 [1] [nM] | IC50 [2] [nM] | CPE index [4] | also measured
CC(O)c1cc(C(C)(C)C)c2c(c1)C(C)(C)CO2 (centres undefined) | – | – | 0 | –
CC(C)(C)c1cc(C(=O)CCC2CC2)cc2c1OCC2(C)C | – | – | 0.18 | Reduction [3]: 58%
C[S+]([O-])CC(=O)c1cc(C(C)(C)C)c2c(c1)C(C)(C)CO2 (centres undefined) | – | – | 1.01 | ED50 [5]: 20 mg/kg
C#CCCCC(=O)c1cc(C(C)(C)C)c(O)c(C(C)(C)C)c1 [TEBUFELONE] | 250 | 100 | – | –
CC(C)(C)c1cc(C(=O)/C=C/CC2CC2)cc2c1OCC2(C)C | 800 | 250 | 0.18 | –
CCCCCC(=O)c1cc(C(C)(C)C)c2c(c1)C(C)(C)CO2 | > 10000 | 90 | 0.4 | Selectivity [6]: > 111
CC(C)C(=O)c1cc(C(C)(C)C)c2c(c1)C(C)(C)CO2 | – | – | 1.25 | ED50 [5]: 22 mg/kg
CC(C)(C)c1cc(C(=O)CS(=O)(=O)CC2CC2)cc2c1OCC2(C)C | 5000 | 2000 | 0 | Selectivity [6]: 2.5
CC(C)(C)c1cc(C(=O)c2ccc(F)cc2)cc2c1OCC2(C)C | – | – | 0.52 | –
CC(C)(C)c1cc(C(=O)C2CCCC2)cc2c1OCC2(C)C | – | – | 0.65 | Reduction [3]: 56%
COCCOCC(=O)c1cc(C(C)(C)C)c2c(c1)C(C)(C)CO2 | – | – | 0.52 | –
CC(C)(Cl)CC(=O)c1cc(C(C)(C)C)c2c(c1)C(C)(C)CO2 | 1000 | 100 | 1.2 | ED50 [7]: 16 mg/kg; IC50 [8]: 8000 nM
CCCC(=O)c1cc(C(C)(C)C)c2c(c1)C(C)(C)CO2 | 95 | 95 | – | Reduction [3]: 85%
CN(CC(=O)c1cc(C(C)(C)C)c2c(c1)C(C)(C)CO2)CC1CC1 | 30000 | 2500 | 0.38 | –
CN(C)CCC(=O)c1cc(C(C)(C)C)c2c(c1)C(C)(C)CO2 | – | – | 0.32 | –
CC(C)CCCC(=O)c1cc(C(C)(C)C)c2c(c1)C(C)(C)CO2 | 15000 | 4500 | 0.36 | IC50 [8]: 15000 nM; Selectivity [6]: 3.3
CC(C)(C)c1cc(C(=O)C2CC2)cc2c1OCC2(C)C | – | – | 0.67 | Reduction [3]: 85%
CC(C)(C)c1cc(C(=O)C[S+]([O-])CC2CC2)cc2c1OCC2(C)C (centres undefined) | 20000 | 4000 | 0.04 | Selectivity [6]: 5
